A selection: hits, their analogues and other compounds. The true share with any hit is near 2.9%.
CRFR2-BP ag = agonists of human CRF-binding protein/CRF-R2 receptor complex. activation, % at 13.2 µM. HEK293 CRF-R2/CRF-BP, calcium dye fluorescence (FLIPR); percent of saturating CRF peptide response. hit rate 0.46% among 350,000;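 active = activation of at least 50%, plus an integration ratio under a set limit after plate pattern correction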
NRP1-CendR mod = NRP-1/CendR interaction modulation. O14786. inhibition, % at 25 µM. hit rate 0.85% among 360,000. FAM-RPARPAR peptide binding to NRP-1, fluorescence polarization;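 active = inhibition or corrected inhibition above about 18%, plus a signal ratio from 0.5 to 1.5, limit read from the data, passing the limit was not always enough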
Tn7 DDE FP = inhibitors of Tn7 peptide binding to human fibrin DD(E); P02675; FP displacement of FITC-Tn7 peptide from fibrin DD(E); 0% = median of compound wells per plate; inhibition, % at 8.3 µM; hit rate 0.13% among 370,000; AID 720508;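 active = inhibition above the mean of compounds falling within the control limits plus 3 SD of them, cut at about 14% in these data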
Target sequence (P02675 whole entry, looked up): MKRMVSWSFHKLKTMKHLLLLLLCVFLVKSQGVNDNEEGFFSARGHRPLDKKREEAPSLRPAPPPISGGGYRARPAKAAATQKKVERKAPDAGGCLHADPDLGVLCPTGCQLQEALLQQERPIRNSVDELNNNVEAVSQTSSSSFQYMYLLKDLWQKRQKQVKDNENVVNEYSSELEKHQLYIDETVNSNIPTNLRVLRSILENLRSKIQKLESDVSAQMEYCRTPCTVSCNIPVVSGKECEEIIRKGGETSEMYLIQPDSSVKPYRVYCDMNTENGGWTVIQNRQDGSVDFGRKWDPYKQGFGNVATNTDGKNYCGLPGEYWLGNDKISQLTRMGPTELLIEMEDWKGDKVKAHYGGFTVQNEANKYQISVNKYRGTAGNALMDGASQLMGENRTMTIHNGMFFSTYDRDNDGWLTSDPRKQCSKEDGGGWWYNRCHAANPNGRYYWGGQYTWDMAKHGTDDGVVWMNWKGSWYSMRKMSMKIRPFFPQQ
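Assay system: human fibrin DD(E) protein / Input: 2 µM fibrin DD(E) / Benchmarks: high control of 10 µM Aha-Tn7 peptide / Measured by: fluorescence polarization of the labelled Tn7 tracer / Medium: Tris buffer with calcium and detergent, pH 7.8 / Timing: 10 min compound pre-incubation, 3 h probe incubation at room temperature / Repeats: one replicate per compound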
Tn6 DDE FP = disrupts Tn6 cyclic peptide binding to fibrin D-Dimer-E complex; P02675; Fibrin DD(E) TRITC-Tn6 fluorescence polarization displacement; AID 720509; inhibition, % at 8.3 µM; hit rate 0.21% among 370,000;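 active = inhibition above a per-campaign cutoff: mean of compounds within control limits plus 3 SD, cut at about 15% in these data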
CRFBP-R2 block = antagonists of CRF-binding protein/CRF-R2 receptor complex | hit rate 0.59% among 350,000 | HEK293 CRF-R2/CRF-BP, CRF-induced calcium fluorescence | AID 588475 | inhibition, % at 11.8 µM;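 active = inhibition of the ligand-induced calcium signal above about 50% at the single tested concentration, limit read from the data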
proKLK7 act = activates the human kallikrein-7 zymogen; P49862; purified proKLK7, EDANS-DABCYL substrate fluorescence; 100% is mature enzyme control, 0% vehicle; activation, % at 7 µM; hit rate 0.9% among 370,000;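 active = activation above the mean of all tested compounds plus 3 SD, computed per campaign excluding outliers beyond control limits, cut at about 13% in these data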
Target sequence (P49862 whole entry, looked up): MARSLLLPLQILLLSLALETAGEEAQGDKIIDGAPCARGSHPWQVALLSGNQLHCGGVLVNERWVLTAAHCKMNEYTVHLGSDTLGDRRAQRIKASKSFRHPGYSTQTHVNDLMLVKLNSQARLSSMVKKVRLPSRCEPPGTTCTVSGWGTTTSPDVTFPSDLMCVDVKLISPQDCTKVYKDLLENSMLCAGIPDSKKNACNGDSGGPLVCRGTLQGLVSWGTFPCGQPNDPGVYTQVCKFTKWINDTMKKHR
proKLK7 act conf = proKLK7 activation, confirmation. activation, % at 7 µM. shares compounds with proKLK7 act. purified proKLK7, EDANS-DABCYL substrate fluorescence; scaled: vehicle 0, mature enzyme 100. hit rate 68% among 3,200;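 active = activation, as change over the incubation, above the mean of all tested compounds plus 3 SD, cut at about 13% in these data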
EDANS-DABCYL int = optically interferes with EDANS-DABCYL signal, flagging KLK7 hits. EDANS-DABCYL substrate fluorescence interference, no enzyme, 4 h; solvent 0%, active enzyme control 100%. hit rate 80% among 3,200. shares compounds with proKLK7 act. activation, % at 7 µM. AID 686952;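 active = activation above the all-compound mean plus 3 SD, ignoring values outside control-based bounds, cut at about 4.8% in these data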;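 also: value is the 4 h activation minus the activation read at time zero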
Large screens that a line does not name were inactive (follow-up assays come after a bar, where shown).

O=c1c2ccccc2n(Cc2ccco2)n1[C@@H](Cc1ccccc1)Cn1cc(-c2ccc(-c3ccccc3)cc2)nn1	none (no result: CRFR2-BP ag, NRP1-CendR mod, CRFBP-R2 block)
Nn1c(SCC(=O)Nc2nccs2)nnc1-c1cc(-c2ccc(F)cc2)n[nH]1	none (no result: CRFR2-BP ag, NRP1-CendR mod, CRFBP-R2 block)
COC(=O)c1ccc(-c2sc3nc(N4CCOCC4)c4c(c3c2N)CCCC4)o1	none (no result: NRP1-CendR mod)
C[C@H]1O[C@@H](n2c3ccc(Cl)cc3c3ccc4c5cc(Cl)ccc5[nH]c4c32)[C@H](O)[C@H](O)[C@H]1O	none (no result: CRFR2-BP ag, NRP1-CendR mod, CRFBP-R2 block)
COc1cc(/C=C/c2cc[n+](C)cc2)ccc1OCC(=O)Nc1ccccc1	proKLK7 act 24.3 | proKLK7 act conf 27.8 | EDANS-DABCYL int 24.8
CCOCCCNC(=S)NC1CC2CCC(C1)N2Cc1ccccc1 (stereo not drawn)	none
C/C=C/c1ccc(OCC(=O)Nc2ccc(C(N)=O)cc2)c(OC)c1	none
O=C(c1ccccc1)c1ccccc1C(=O)c1ccccc1	none
CC(C)NC(=O)c1sc2nc(-c3cccs3)cc(-c3cccs3)c2c1N	none (no result: NRP1-CendR mod)
Cc1nc2c(c3c1[nH]c1ccccc13)C(O)CC(C)(C)C2 (stereo not drawn)	proKLK7 act 34 | proKLK7 act conf 41 | EDANS-DABCYL int 40
COc1ccc(-c2noc(C(=O)NCc3ccc(F)cc3)n2)cc1OC	NRP1-CendR mod 37, CRFBP-R2 block 60
Cc1nc2nc(-c3ccccc3)cn2nc1C	proKLK7 act 64 | proKLK7 act conf 70 | EDANS-DABCYL int 72
CC(C)N1CCC(=O)NC1=O	none
O=C(NCc1cccs1)c1cccnc1C(=O)O	none (no result: Tn7 DDE FP, Tn6 DDE FP, proKLK7 act)
C/C(=N\NC(=O)c1cc(O)ccc1O)c1cccc(NC(=O)c2ccc(Cl)cc2)c1	none
O=C(c1cnc2c(c1)COc1ccc(Cl)cc1-2)c1ccccc1O	none
CCc1ccc(-c2ccc3nnc(SCC(N)=O)n3n2)cc1	NRP1-CendR mod 23.8
NC(=O)N/N=C/c1cc(Br)ccc1OC(=O)c1ccccc1	proKLK7 act 16.5 | proKLK7 act conf 14.0 | EDANS-DABCYL int 12.8
CSCCNC(=O)C1(C)CCN1C(=O)CCc1ccccc1 (stereo not drawn)	proKLK7 act 16 (no result: CRFR2-BP ag, CRFBP-R2 block) | proKLK7 act conf inactive | EDANS-DABCYL int inactive
Clc1ccc2nc(-c3ccc4c(c3)OCO4)cn2c1	proKLK7 act 14 | proKLK7 act conf inactive | EDANS-DABCYL int 7.8
COc1ccc(OC)c(/C=N/NC(=O)c2cnccn2)c1	proKLK7 act 25.7 | proKLK7 act conf 36.4 | EDANS-DABCYL int 38.8
COCCCNC(=O)/C=C/[C@H]1O[C@@H](n2cnc3c(NC(=O)c4ccccc4)ncnc32)[C@H](O)[C@@H]1O	none (no result: CRFR2-BP ag, CRFBP-R2 block)
Cc1ccc2nc(-c3ccccc3N)[nH]c2c1	proKLK7 act 68 | proKLK7 act conf inactive | EDANS-DABCYL int inactive
Cn1c(=O)c2c(nc(CN3CCN(C(=O)c4ccco4)CC3)n2Cc2ccc(F)cc2)n(C)c1=O	NRP1-CendR mod 28
Cc1cc(NCCCN(C)C)n2c(nc3ccccc32)c1C#N	proKLK7 act 72 | proKLK7 act conf 72 | EDANS-DABCYL int 69
O=C(c1ccccc1)C1CC1c1ccccc1 (stereo not drawn)	NRP1-CendR mod 38
COc1ccc(-c2nnc(SCc3c(F)cccc3F)n2N)cc1	none (no result: CRFR2-BP ag, NRP1-CendR mod, CRFBP-R2 block)
O=C(Oc1ccc2c3c(c(=O)oc2c1)CCC3)c1ccco1	proKLK7 act 578 | proKLK7 act conf 774 | EDANS-DABCYL int 820
NS(=O)(=O)c1ccc(NC(=O)c2ccc(S(=O)(=O)N3CCOCC3)o2)cc1	none
O=C(NCc1ccccc1)c1c[nH]c2ccc(F)cc2c1=O	none
CC(C)C1Oc2cc3oc(=O)ccc3cc2C1=O (stereo not drawn)	proKLK7 act 35 | proKLK7 act conf 29 | EDANS-DABCYL int 27
Cc1nccc(-c2sc(-c3cccs3)nc2C)n1	proKLK7 act 41 | proKLK7 act conf 20 | EDANS-DABCYL int 21
Cc1c[nH]c2cccc(-c3cc4ccccc4o3)c12	none (no result: CRFR2-BP ag, NRP1-CendR mod, CRFBP-R2 block)
CCOC(=O)C1=C(C(=O)OCC)C2N(Cc3ccc(C(F)(F)F)cc3)c3ccccc3[C@@]23C[C@@H](C(=O)OC)N(S(=O)(=O)c2ccc(OC)cc2)C3=N1 (stereo partly drawn)	none (no result: CRFR2-BP ag, NRP1-CendR mod, CRFBP-R2 block)
CCc1ccccc1N1C(=O)C2CC=CCC2C1=O (stereo not drawn)	none
O=C(c1cc2c(ccc3ccccc32)oc1=O)N1CCCC1	proKLK7 act 24 | proKLK7 act conf 49 | EDANS-DABCYL int 53
Cc1cc(=O)oc2c(CN3CCN(C)CC3)c(O)c(Cl)cc12	proKLK7 act 58.1 | proKLK7 act conf 76.3 | EDANS-DABCYL int 77.3
CN1CCN(Cc2c(O)c(Cl)cc3c(-c4ccccc4)cc(=O)oc23)CC1	proKLK7 act 16.8 | proKLK7 act conf 13.8 | EDANS-DABCYL int 11.5
Cc1nc(SCC(=O)NCCc2ccccc2)n[nH]1	none
Cc1ccc(NC(=O)Cc2nnc(SCC(=O)Nc3nncs3)n2C)c(C)c1	none
Cc1noc(/C=C/c2cccnc2)c1[N+](=O)[O-]	none
Cc1ccc(CN2CCSc3ccc(C(=O)NCCCN4CCN(C)CC4)cc32)cc1	proKLK7 act 39.4 | proKLK7 act conf inactive | EDANS-DABCYL int inactive
O=C(NC1CCC1)c1ccc(C#Cc2cccc(F)c2)nc1	none (no result: CRFR2-BP ag, NRP1-CendR mod, CRFBP-R2 block)
CC(c1ccccc1)C1CC(=O)N(Cc2ccco2)C1=O (stereo not drawn)	proKLK7 act 118.7 | proKLK7 act conf inactive | EDANS-DABCYL int inactive
CC(C)C[C@H]1COc2cc(Br)ccc2S(=O)(=O)N1Cc1cn(Cc2ccc(F)cc2)nn1	none (no result: CRFR2-BP ag, NRP1-CendR mod, CRFBP-R2 block)
COC(=O)c1sc(NC(=S)NC(=O)c2cccc(C)c2)nc1C	CRFR2-BP ag 64.6
O=C(O)c1cc2c(ccc3ccccc32)oc1=O	proKLK7 act 34 (no result: CRFR2-BP ag, CRFBP-R2 block) | proKLK7 act conf 41 | EDANS-DABCYL int 42
O=S(=O)(CC1NCc2ccccc21)NCCc1ccccc1 (stereo not drawn)	none (no result: CRFR2-BP ag, NRP1-CendR mod, CRFBP-R2 block)
O=C1C(NC(=O)N2c3ccccc3C=Cc3ccccc32)CCCCN1Cc1cccc(C(F)(F)F)c1 (stereo not drawn)	none (no result: CRFR2-BP ag, NRP1-CendR mod, CRFBP-R2 block)
O=C(Nc1ccc(N2CCCCC2)cc1)c1cccnc1	none
CCn1c(SCC(=O)N2CCN(c3ccc(F)cc3)CC2)nc2ccccc2c1=O	NRP1-CendR mod 29.0

Source: PubChem (several laboratories)
